# Measured values reported in ChEMBL document CHEMBL4251549, “Design, synthesis and biological evaluation of nitrogen-containing macrocyclic bisbibenzyl derivatives as potent anticancer agents by targeting the lysosome” (Eur J Med Chem, 2017).
# pIC50: −log10 of the molar value. Structures can show the parent of a compound that is named as a salt.
# Tests used:
# Type in all cases: functional, cell-based
# A549 = experiment: Antiproliferative activity in human A549 cells after 48 hrs by MTT assay; conditions: A549, 48 h
# In short: (§1)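 Cells exposed to compound for 48 h. Viability read by MTT, with absorbance of the solubilised MTT product at 570 nm. IC50 derived from at least three independent experiments.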
# MCF7 = experiment: Antiproliferative activity in human MCF7 cells after 48 hrs by MTT assay; conditions: MCF7, 48 h; in short: as §1
# K562 = experiment: Antiproliferative activity in human K562 cells after 48 hrs by MTT assay; conditions: K562, 48 h; in short: as §1
Compound,pIC50 (A549),pIC50 (MCF7),pIC50 (K562)
CN(C)CCCOc1cccc2c1-c1ccc(cc1O)CCc1ccc(O)c(c1)Oc1ccc(cc1)CC2,5.70,5.49,5.58
Oc1ccc2cc1Oc1ccc(cc1)CCc1ccc(CN3CCSCC3)c(O)c1-c1ccc(cc1O)CC2,4.79,4.80,4.87
Oc1cc2ccc1-c1c(ccc(CN3CCC(O)CC3)c1O)CCc1ccc(cc1)Oc1cc(cc(CN3CCC(O)CC3)c1O)CC2,5.49,5.40,5.59
CC(C)(C)OC(=O)N1CCN(Cc2cc3cc(c2O)Oc2ccc(cc2)CCc2ccc(CN4CCN(C(=O)OC(C)(C)C)CC4)c(O)c2-c2ccc(cc2O)CC3)CC1,< 4.70,< 4.70,< 4.70
CCCCN(CCCC)Cc1ccc2c(c1O)-c1ccc(cc1O)CCc1ccc(O)c(c1)Oc1ccc(cc1)CC2,< 4.70,< 4.70,< 4.70
Oc1ccc2cc1Oc1ccc(cc1)CCc1ccc(CN3CCCCC3)c(O)c1-c1ccc(cc1O)CC2,5.15,5.29,5.23
c1cc2c(c(OCCN3CCCCCC3)c1)-c1ccc(cc1OCCN1CCCCCC1)CCc1ccc(OCCN3CCCCCC3)c(c1)Oc1ccc(cc1)CC2,6.28,6.18,6.59
Oc1ccc2cc1Oc1ccc(cc1)CCc1ccc(CN3CCCC3)c(O)c1-c1ccc(cc1O)CC2,5.65,5.62,5.32
CN(CCO)Cc1cc2cc(c1O)Oc1ccc(cc1)CCc1ccc(CN(C)CCO)c(O)c1-c1ccc(cc1O)CC2,5.28,5.22,5.25
Oc1cc2ccc1-c1c(ccc(CN3CCOCC3)c1O)CCc1ccc(cc1)Oc1cc(cc(CN3CCOCC3)c1O)CC2,< 4.70,< 4.70,< 4.70
Oc1ccc2cc1Oc1ccc(cc1)CCc1ccc(CN3CCC(O)CC3)c(O)c1-c1ccc(cc1O)CC2,5.24,5.04,5.15
Oc1ccc2cc1Oc1ccc(cc1)CCc1cccc(OCCN3CCCCCC3)c1-c1ccc(cc1O)CC2,5.53,5.52,5.56
CN(C)CCOc1cccc2c1-c1ccc(cc1O)CCc1ccc(O)c(c1)Oc1ccc(cc1)CC2,5.89,5.62,5.81
CCN(CC)Cc1cc2cc(c1O)Oc1ccc(cc1)CCc1ccc(CN(CC)CC)c(O)c1-c1ccc(cc1O)CC2,5.42,5.98,5.73
CCN(CC)CCOc1cccc2c1-c1ccc(cc1O)CCc1ccc(O)c(c1)Oc1ccc(cc1)CC2,5.73,5.56,5.65
CCN(CC)Cc1ccc2c(c1O)-c1ccc(cc1O)CCc1ccc(O)c(c1)Oc1ccc(cc1)CC2,5.24,5.12,5.10
c1cc2c(c(OCCN3CCOCC3)c1)-c1ccc(cc1OCCN1CCOCC1)CCc1ccc(OCCN3CCOCC3)c(c1)Oc1ccc(cc1)CC2,5.28,5.38,5.46
c1cc2c(c(OCCN3CCCC3)c1)-c1ccc(cc1OCCN1CCCC1)CCc1ccc(OCCN3CCCC3)c(c1)Oc1ccc(cc1)CC2,5.98,6.06,5.75
Nc1cc2cc(c1O)Oc1ccc(cc1)CCc1cccc(O)c1-c1ccc(cc1O)CC2,< 4.70,< 4.70,< 4.70
Oc1ccc2cc1Oc1ccc(cc1)CCc1ccc(CN3CCN(Cc4ccccc4)CC3)c(O)c1-c1ccc(cc1O)CC2,< 4.70,< 4.70,< 4.70
CN1CCN(Cc2cc3cc(c2O)Oc2ccc(cc2)CCc2ccc(CN4CCN(C)CC4)c(O)c2-c2ccc(cc2O)CC3)CC1,5.67,5.54,5.48
CC(=O)Nc1cc2cc(c1OC(C)=O)Oc1ccc(cc1)CCc1cccc(OC(C)=O)c1-c1ccc(cc1OC(C)=O)CC2,< 4.70,< 4.70,< 4.70
Oc1ccc2cc1Oc1ccc(cc1)CCc1cccc(OCCN3CCOCC3)c1-c1ccc(cc1O)CC2,5.13,5.30,5.00
Oc1ccc2cc1Oc1ccc(cc1)CCc1ccc(CN3CCOCC3)c(O)c1-c1ccc(cc1O)CC2,< 4.70,< 4.70,< 4.70

Compound,pIC50 (A549),pIC50 (MCF7),pIC50 (K562)
COCCN(CCOC)Cc1cc2cc(c1O)Oc1ccc(cc1)CCc1ccc(CN(CCOC)CCOC)c(O)c1-c1ccc(cc1O)CC2,< 4.70,< 4.70,< 4.70
CN1CCN(Cc2ccc3c(c2O)-c2ccc(cc2O)CCc2ccc(O)c(c2)Oc2ccc(cc2)CC3)CC1,5.25,5.22,5.48
CCCCN(CCCC)Cc1cc2cc(c1O)Oc1ccc(cc1)CCc1ccc(CN(CCCC)CCCC)c(O)c1-c1ccc(cc1O)CC2,< 4.70,< 4.70,< 4.70
COc1ccc(N2CCN(Cc3ccc4c(c3O)-c3ccc(cc3O)CCc3ccc(O)c(c3)Oc3ccc(cc3)CC4)CC2)cc1,< 4.70,< 4.70,< 4.70
CN(CCO)Cc1ccc2c(c1O)-c1ccc(cc1O)CCc1ccc(O)c(c1)Oc1ccc(cc1)CC2,5.04,5.08,5.04
CC(=O)Nc1cc2cc(c1O)Oc1ccc(cc1)CCc1cccc(O)c1-c1ccc(cc1O)CC2,< 4.70,< 4.70,< 4.70
CC(C)(C)OC(=O)N1CCN(Cc2ccc3c(c2O)-c2ccc(cc2O)CCc2ccc(O)c(c2)Oc2ccc(cc2)CC3)CC1,< 4.70,< 4.70,< 4.70
c1cc2c(c(OCCCN3CCCC3)c1)-c1ccc(cc1OCCCN1CCCC1)CCc1ccc(OCCCN3CCCC3)c(c1)Oc1ccc(cc1)CC2,5.78,5.67,5.67
Oc1cc2ccc1-c1c(ccc(CN3CCN(Cc4ccccc4)CC3)c1O)CCc1ccc(cc1)Oc1cc(cc(CN3CCN(Cc4ccccc4)CC3)c1O)CC2,< 4.70,< 4.70,< 4.70
Oc1cc2ccc1-c1c(ccc(CN3CCSCC3)c1O)CCc1ccc(cc1)Oc1cc(cc(CN3CCSCC3)c1O)CC2,4.99,5.03,5.08
CN(C)CCCOc1ccc2cc1Oc1ccc(cc1)CCc1cccc(OCCCN(C)C)c1-c1ccc(cc1OCCCN(C)C)CC2,5.84,5.52,5.60
COCCN(CCOC)Cc1ccc2c(c1O)-c1ccc(cc1O)CCc1ccc(O)c(c1)Oc1ccc(cc1)CC2,< 4.70,< 4.70,< 4.70
c1cc2c(c(OCCN3CCCCC3)c1)-c1ccc(cc1OCCN1CCCCC1)CCc1ccc(OCCN3CCCCC3)c(c1)Oc1ccc(cc1)CC2,6.01,6.62,6.25
O=[N+]([O-])c1cc2cc(c1O)Oc1ccc(cc1)CCc1cccc(O)c1-c1ccc(cc1O)CC2,< 4.70,< 4.70,< 4.70
CN(C)c1cc2cc(c1O)Oc1ccc(cc1)CCc1cccc(O)c1-c1ccc(cc1O)CC2,< 4.70,< 4.70,< 4.70
COc1cccc2c1C(=O)c1c(O)c3c(c(O)c1C2=O)C[C@@](O)(C(=O)CO)C[C@@H]3O[C@H]1C[C@H](N)[C@H](O)[C@H](C)O1 [DOXORUBICIN HYDROCHLORIDE],5.84,5.64,6.21
Oc1cc2ccc1-c1c(ccc(CN3CCCCC3)c1O)CCc1ccc(cc1)Oc1cc(cc(CN3CCCCC3)c1O)CC2,5.31,5.69,6.18
Oc1ccc2cc1Oc1ccc(cc1)CCc1cccc(OCCN3CCCCC3)c1-c1ccc(cc1O)CC2,5.67,5.60,5.64
CCN(CC)CCOc1ccc2cc1Oc1ccc(cc1)CCc1cccc(OCCN(CC)CC)c1-c1ccc(cc1OCCN(CC)CC)CC2,6.11,6.25,6.19
Oc1ccc2cc1Oc1ccc(cc1)CCc1cccc(OCCCN3CCCC3)c1-c1ccc(cc1O)CC2,5.34,5.43,5.53
Oc1ccc2cc1Oc1ccc(cc1)CCc1cccc(OCCN3CCCC3)c1-c1ccc(cc1O)CC2,5.69,5.62,5.65
CN(C)Cc1cc2cc(c1O)Oc1ccc(cc1)CCc1ccc(CN(C)C)c(O)c1-c1ccc(cc1O)CC2,5.32,5.37,5.55
COc1ccc(N2CCN(Cc3cc4cc(c3O)Oc3ccc(cc3)CCc3ccc(CN5CCN(c6ccc(OC)cc6)CC5)c(O)c3-c3ccc(cc3O)CC4)CC2)cc1,< 4.70,< 4.70,< 4.70
